Data taken from ChEMBL document CHEMBL3091281, “Neuroprotective benzyl benzoate glycosides from Disporum viridescens roots in HT22 hippocampal neuronal cells” (J Nat Prod, 2013).
Calls of active or inactive are those of the source. The rule behind the calls is not given here.

How the values were obtained:
BV-2 (Mus musculus) [1] = experiment: Antiinflammatory activity in mouse BV2 cells assessed as inhibition of LPS-stimulated NO production at 10 to 100 uM by Griess assay
BV-2 (Mus musculus) [2] = experiment: Cytotoxicity against mouse BV2 cells
HT-22 [3] = experiment: Cytotoxicity against mouse HT22 cells; assay type: cell-based
How it was run: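 MTT viability assay in BV2 and HT22 cells, compounds tested without glutamate.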

HT-22 [4] = experiment: Neuroprotective activity against L-glutamate-induced neurotoxicity in mouse HT22 cells assessed as cell viability at 10 to 100 uM incubated 1 hr prior to L-glutamate-challenge measured after 12 hrs by MTT assay; assay type: functional, cell-based
How it was run: (§1)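 Mouse hippocampal HT22 cells seeded at 3 × 10^4 per well in DMEM, pretreated 1 h with compound in DMSO (0.1% final), then exposed to 5 mM L-glutamate; viability by MTT after further 12 h.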

HT-22 [5] = experiment: Induction of ERK phosphorylation in mouse HT22 cells at 100 uM after 0.5 to 12 hrs by Western blotting analysis; assay type: cell-based
How it was run: (§2)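 HT22 cells treated 30 min (kinases) or 12 h (HO-1) at stated concentrations or times; lysed in RIPA with protease and phosphatase inhibitors, 30 μg protein on 10% SDS-PAGE, PVDF transfer, overnight 4 °C primary antibodies (HO-1, ERK/p-ERK, JNK/p-JNK, p38/p-p38, β-actin), ECL detection.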

HT-22 [6] = experiment: Neuroprotective activity against L-glutamate-induced neurotoxicity in mouse HT22 cells assessed as GSH/GSSG ratio incubated 1 hr prior to L-glutamate-challenge measured after 12 hrs; assay type: functional, cell-based
HT-22 [7] = experiment: Neuroprotective activity against L-glutamate-induced neurotoxicity in mouse HT22 cells assessed as GSH-Px activity at 100 uM incubated 1 hr prior to L-glutamate-challenge measured after 12 hrs (reference value: 0.036 +/- 0.001 mU/mg protein); assay type: functional
HT-22 [8] = experiment: Neuroprotective activity against L-glutamate-induced neurotoxicity in mouse HT22 cells assessed as GR activity at 50 uM incubated 1 hr prior to L-glutamate-challenge measured after 12 hrs (reference value: 0.94 +/- 0.19 mU/mg protein); assay type: functional
HT-22 [9] = experiment: Induction of JNK phosphorylation in mouse HT22 cells at 100 uM after 0.5 to 12 hrs by Western blotting analysis; assay type: cell-based
How it was run: as §2

HT-22 [10] = experiment: Neuroprotective activity against L-glutamate-induced neurotoxicity in mouse HT22 cells assessed as SOD activity at 50 uM incubated 1 hr prior to L-glutamate-challenge measured after 12 hrs by xanthine-xanthine oxidase reaction (reference value: 16.10 +/- 0.54 U/mg protein); assay type: functional
HT-22 [11] = experiment: Neuroprotective activity against L-glutamate-induced neurotoxicity in mouse HT22 cells assessed as cell viability at 100 uM incubated 1 hr prior to L-glutamate-challenge measured after 12 hrs by MTT assay in presence of SnPP; assay type: functional, cell-based
How it was run: as §1

HT-22 [12] = experiment: Neuroprotective activity against L-glutamate-induced neurotoxicity in mouse HT22 cells assessed as GSH/GSSG ratio at 10 uM incubated 1 hr prior to L-glutamate-challenge measured after 12 hrs (reference value: 1.105 +/- 0.112); assay type: functional
HT-22 [13] = experiment: Neuroprotective activity against L-glutamate-induced neurotoxicity in mouse HT22 cells assessed as SOD activity at 10 uM incubated 1 hr prior to L-glutamate-challenge measured after 12 hrs by xanthine-xanthine oxidase reaction (reference value: 16.10 +/- 0.54 U/mg protein); assay type: functional
HT-22 [14] = experiment: Neuroprotective activity against L-glutamate-induced neurotoxicity in mouse HT22 cells assessed as GR activity at 10 uM incubated 1 hr prior to L-glutamate-challenge measured after 12 hrs (reference value: 0.94 +/- 0.19 mU/mg protein); assay type: functional
HT-22 [15] = experiment: Antioxidant activity in mouse HT22 cells assessed as HO-1 protein expression at 100 uM after 6 to 18 hrs by Western blotting analysis; assay type: functional, cell-based
How it was run: as §2

HT-22 [16] = experiment: Neuroprotective activity against L-glutamate-induced neurotoxicity in mouse HT22 cells assessed as GSH/GSSG ratio at 100 uM incubated 1 hr prior to L-glutamate-challenge measured after 12 hrs (reference value: 1.105 +/- 0.112); assay type: functional
HT-22 [17] = experiment: Neuroprotective activity in mouse HT22 cells assessed as HO-1 protein expression at 100 uM by Western blotting analysis in presence of SB203580; assay type: functional, cell-based
How it was run: as §2

HT-22 [18] = experiment: Antioxidant activity in mouse HT22 cells assessed as HO-1 protein expression after 0.5 to 12 hrs by Western blotting analysis; assay type: functional, cell-based
How it was run: as §2

HT-22 [19] = experiment: Neuroprotective activity against L-glutamate-induced neurotoxicity in mouse HT22 cells assessed as GSH/GSSG ratio at 50 uM incubated 1 hr prior to L-glutamate-challenge measured after 12 hrs (reference value: 1.105 +/- 0.112); assay type: functional
HT-22 [20] = experiment: Neuroprotective activity against L-glutamate-induced neurotoxicity in mouse HT22 cells assessed as GSH-Px activity at 50 uM incubated 1 hr prior to L-glutamate-challenge measured after 12 hrs (reference value: 0.036 +/- 0.001 mU/mg protein); assay type: functional
HT-22 [21] = experiment: Neuroprotective activity in mouse HT22 cells assessed as HO-1 protein expression at 100 uM by Western blotting analysis in presence of PD98059; assay type: functional, cell-based
How it was run: as §2

HT-22 [22] = experiment: Neuroprotective activity against L-glutamate-induced neurotoxicity in mouse HT22 cells assessed as SOD activity at 100 uM incubated 1 hr prior to L-glutamate-challenge measured after 12 hrs by xanthine-xanthine oxidase reaction (reference value: 16.10 +/- 0.54 U/mg protein); assay type: functional
[23] = target: MAP kinase p38 (Mus musculus) (UniProt P47811+O08911+Q9WUI1+Q9Z1B7); experiment: Induction of p38 phosphorylation in mouse HT22 cells at 100 uM after 0.5 to 12 hrs by Western blotting analysis; assay type: cell-based; conditions: HT-22
How it was run: as §2

HT-22 [24] = experiment: Neuroprotective activity against L-glutamate-induced neurotoxicity in mouse HT22 cells assessed as GSH-Px activity at 10 uM incubated 1 hr prior to L-glutamate-challenge measured after 12 hrs (reference value: 0.036 +/- 0.001 mU/mg protein); assay type: functional
HT-22 [25] = experiment: Neuroprotective activity in mouse HT22 cells assessed as HO-1 protein expression at 100 uM by Western blotting analysis in presence of SP600125; assay type: functional, cell-based
How it was run: as §2

HT-22 [26] = experiment: Antioxidant activity in mouse HT22 cells assessed as HO-1 protein expression at 100 uM by Western blotting analysis; assay type: functional, cell-based; conditions: TDE = time-dependent effect
How it was run: as §2

HT-22 [27] = experiment: Neuroprotective activity against L-glutamate-induced neurotoxicity in mouse HT22 cells assessed as GR activity at 100 uM incubated 1 hr prior to L-glutamate-challenge measured after 12 hrs (reference value: 0.94 +/- 0.19 mU/mg protein); assay type: functional

C[C@@H]1O[C@@H](Oc2ccc(O)c(O)c2C(=O)OCc2ccccc2O[C@@H]2O[C@H](CO)[C@@H](O)[C@H](O)[C@H]2O)[C@H](O)[C@H](O)[C@H]1O
Activity (BV-2 (Mus musculus) [1]): Active | Activity (BV-2 (Mus musculus) [2]): Toxic | Activity (HT-22 [3]): Toxic

O=C(OCc1ccccc1O[C@@H]1O[C@H](CO)[C@@H](O)[C@H](O)[C@H]1O)c1c(O)cccc1O[C@@H]1O[C@H](CO)[C@@H](O)[C@H](O)[C@H]1O
Activity (BV-2 (Mus musculus) [1]): Active | Activity (BV-2 (Mus musculus) [2]): Toxic | Activity (HT-22 [3]): Toxic

COc1ccc(O[C@@H]2O[C@@H](C)[C@H](O)[C@@H](O)[C@H]2O)c(C(=O)OCc2ccccc2O[C@@H]2O[C@H](CO)[C@@H](O)[C@H](O)[C@H]2O)c1O
Activity (BV-2 (Mus musculus) [1]): Active | Activity (BV-2 (Mus musculus) [2]): Toxic | Activity (HT-22 [3]): Toxic | Activity (HT-22 [4]): Active

COc1c(O)ccc(O[C@@H]2O[C@@H](C)[C@H](O)[C@@H](O)[C@H]2O)c1C(=O)OCc1ccccc1O[C@@H]1O[C@@H](C)[C@H](O)[C@@H](O)[C@H]1O
Activity (BV-2 (Mus musculus) [1]): Active | Activity (BV-2 (Mus musculus) [2]): Toxic | Activity (HT-22 [3]): Toxic | Activity (HT-22 [4]): Active

COc1c(O)ccc(O[C@@H]2O[C@@H](C)[C@H](O)[C@@H](O)[C@H]2O)c1C(=O)OCc1ccccc1O[C@@H]1O[C@H](CO)[C@@H](O)[C@H](O)[C@H]1O
Activity (BV-2 (Mus musculus) [1]): Active | Activity (BV-2 (Mus musculus) [2]): Toxic | Activity (HT-22 [3]): Toxic | Activity (HT-22 [4]): Active

COc1c(O)ccc(O[C@@H]2O[C@@H](C)[C@H](OC(C)=O)[C@@H](O)[C@H]2O)c1C(=O)OCc1ccccc1O[C@@H]1O[C@H](CO)[C@@H](O)[C@H](O)[C@H]1O
Activity (BV-2 (Mus musculus) [1]): Active | Activity (HT-22 [5]): Active | Activity (HT-22 [6]): Dose-dependent effect | Activity (HT-22 [7]): 0.059 mU/mg | Activity (BV-2 (Mus musculus) [2]): Toxic | Activity (HT-22 [8]): 0.9 mU/mg | Activity (HT-22 [9]): inactive | Activity (HT-22 [10]): 29.05 U/mg | Activity (HT-22 [11]): inactive | Ratio (HT-22 [12]): 1.594 | Activity (HT-22 [13]): 29.78 U/mg | Activity (HT-22 [3]): Toxic | Activity (HT-22 [14]): 0.72 mU/mg | Activity (HT-22 [15]): Active | Ratio (HT-22 [16]): 2.824 | Activity (HT-22 [17]): Active | Activity (HT-22 [18]): Dose-dependent effect | Ratio (HT-22 [19]): 2.3 | Activity (HT-22 [20]): 0.055 mU/mg | Activity (HT-22 [4]): Active | Activity (HT-22 [21]): inactive | Activity (HT-22 [22]): 30.71 U/mg | Activity [23]: inactive | Activity (HT-22 [24]): 0.056 mU/mg | Activity (HT-22 [25]): Active | Activity (HT-22 [26]): tde | Activity (HT-22 [27]): 1.14 mU/mg
